The nature of data set [1]: Cytotoxicity against human mock-infected MT4 cells after 4 days by MTT assay. It counts as cell-based. Put shortly:
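Mock-infected MT-4 cells were grown in HEPES-buffered RPMI-1640 with 10% heat-inactivated FCS and subcultured every 3–4 d. Viability was read by MTT at 7.5 mg/ml for 1 h at 37 °C, with formazan dissolved in acidified Triton X-100/isopropanol and read at A540 minus A690. CC50 is the concentration lowering OD540 of the mock-infected control by 50%.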
For orientation: Formazan colour is commonly taken as a measure of viable cells.

The test system of data set [2] is Human immunodeficiency virus 1. The data set can be described thus: Antiviral activity against wild type HIV1 infected in human MT4 cells assessed as protection against virus-induced cytopathogenicity after 5 days by MTT assay. Particulars: Human immunodeficiency virus 1, MT4, 120 h.

In brackets after ≈: the same amount, converted by molar mass.

As a reminder, the CC50 is the concentration at which the toxic effect on the cells reaches its halfway point. Low readings indicate harm at low concentration, high ones better tolerance by the cells. In general, EC50 refers to the concentration at which the effect is half-maximal. As to `Cc1ccc2c(CC(=O)Nc3nc4cc(Cl)c(F)cc4s3)cc(=O)oc2c1`, the CC50 at 96 h in data set [1] is above 17 mg/L. Besides, in data set [2], the EC50 was 17 mg/L (≈ 42.2 µM).

For `O=C(Cc1cc(=O)oc2cc(O)ccc12)Nc1nc2cc(Cl)c(F)cc2s1`, in data set [1], the CC50 at 96 h was above 100 mg/L. Moreover, in data set [2], the concentration giving a half-maximal response (EC50) came out at 100 mg/L (≈ 247 µM).

Regarding `Cc1cc(C)c2oc(=O)cc(CC(=O)Nc3nc4cc(Cl)c(F)cc4s3)c2c1`, in data set [1], the 50% cytotoxic concentration (CC50) at 96 h is above 16 mg/L. Besides, the EC50 in data set [2] amounted to 16 mg/L (≈ 38.4 µM).

The compound `Cc1ccc2oc(=O)cc(CC(=O)Nc3nc4ccc(Cl)cc4s3)c2c1` came in with a CC50 at 96 h in data set [1] above 27 mg/L. The EC50 in data set [2] turned out to be 27 mg/L (≈ 70.2 µM).

Regarding `Cc1cccc2c(CC(=O)Nc3nc4ccc([N+](=O)[O-])cc4s3)cc(=O)oc12`, the CC50 at 96 h in data set [1] was above 12 mg/L. The EC50 in data set [2] stood at 12 mg/L (≈ 30.3 µM).

In data set [1], `COc1ccc2nc(NC(=O)Cc3cc(=O)oc4ccc5ccccc5c34)sc2c1` showed a half-maximal cytotoxic concentration (CC50) at 96 h above 100 mg/L. Besides, the EC50 in data set [2] came to 100 mg/L (≈ 240 µM).

In data set [1], `Cc1ccc2c(CC(=O)Nc3nc4ccc([N+](=O)[O-])cc4s3)cc(=O)oc2c1C` came in with a 50% cytotoxic concentration (CC50) at 96 h above 9 mg/L. Also, in data set [2], the 50% effective concentration (EC50) is 9 mg/L (≈ 22 µM).

`Cc1ccc2c(CC(=O)Nc3nc4ccc(F)cc4s3)cc(=O)oc2c1`: the cytotoxic concentration (CC50) at 96 h in data set [1] is above 44 mg/L. Besides, the 50% effective concentration (EC50) in data set [2] came out at 44 mg/L (≈ 119 µM).

As to `O=C(Cc1cc(=O)oc2cc(O)ccc12)Nc1nc2ccc(Cl)cc2s1`, the cytotoxic concentration (CC50) at 96 h in data set [1] is above 7 mg/L. The EC50 in data set [2] amounted to 7 mg/L (≈ 18.1 µM).

Compound `O=C(Cc1cc(=O)oc2cc(O)ccc12)Nc1nc2ccc(F)cc2s1` returned a 50% cytotoxic concentration (CC50) at 96 h in data set [1] above 21 mg/L. In data set [2], the EC50 came to 21 mg/L (≈ 56.7 µM).

For the compound `Cc1cc(C)c2oc(=O)cc(CC(=O)Nc3nc4ccc([N+](=O)[O-])cc4s3)c2c1`, the CC50 at 96 h in data set [1] is above 100 mg/L. In addition, the EC50 in data set [2] came to 100 mg/L (≈ 244 µM).

In data set [1], `Cc1cc(C)c2oc(=O)cc(CC(=O)Nc3nc4ccc(F)cc4s3)c2c1` showed a 50% cytotoxic concentration (CC50) at 96 h above 38 mg/L. Moreover, in data set [2], the EC50 came out at 38 mg/L (≈ 99.4 µM).

In the case of `Cc1ccc2c(CC(=O)Nc3nc4ccc(Cl)cc4s3)cc(=O)oc2c1`, in data set [1], the 50% cytotoxic concentration (CC50) at 96 h is above 44 mg/L. The 50% effective concentration (EC50) in data set [2] is 44 mg/L (≈ 114 µM).

Turning to `Cc1ccc2c(CC(=O)Nc3nc4ccc([N+](=O)[O-])cc4s3)cc(=O)oc2c1`, in data set [1], the CC50 at 96 h was above 49 mg/L. For the same compound, in data set [2], the EC50 is 49 mg/L (≈ 124 µM).

Regarding `Cc1ccc2oc(=O)cc(CC(=O)Nc3nc4cc(Cl)c(F)cc4s3)c2c1`, in data set [1], the half-maximal cytotoxic concentration (CC50) at 96 h was above 12 mg/L. In data set [2], the concentration giving a half-maximal response (EC50) worked out at 12 mg/L (≈ 29.8 µM).

As to `O=C(Cc1cc(=O)oc2cc(O)ccc12)Nc1nc2ccc([N+](=O)[O-])cc2s1`, the CC50 at 96 h in data set [1] was above 8 mg/L. For the same compound, in data set [2], the 50% effective concentration (EC50) is 8 mg/L (≈ 20.1 µM).

Regarding `Cc1ccc2c(CC(=O)Nc3nc4ccc(F)cc4s3)cc(=O)oc2c1C`, in data set [1], the CC50 at 96 h is above 24 mg/L. The EC50 in data set [2] was found to be 24 mg/L (≈ 62.8 µM).

In data set [1], `Cc1ccc2oc(=O)cc(CC(=O)Nc3nc4ccc(F)cc4s3)c2c1` had a CC50 at 96 h above 20 mg/L. Moreover, the half-maximal effective concentration (EC50) in data set [2] stood at 20 mg/L (≈ 54.3 µM).

With `Cc1ccc2oc(=O)cc(CC(=O)Nc3nc4ccc([N+](=O)[O-])cc4s3)c2c1`, the 50% cytotoxic concentration (CC50) at 96 h in data set [1] is above 32 mg/L. Moreover, the concentration giving a half-maximal response (EC50) in data set [2] was determined as 32 mg/L (≈ 80.9 µM).

`Cc1ccc2c(CC(=O)Nc3nc4cc(Cl)c(F)cc4s3)cc(=O)oc2c1C`: the CC50 at 96 h in data set [1] was above 97 mg/L. In data set [2], the 50% effective concentration (EC50) is 97 mg/L (≈ 233 µM).

Turning to `Cc1cccc2c(CC(=O)Nc3nc4ccc(F)cc4s3)cc(=O)oc12`, the CC50 at 96 h in data set [1] was above 100 mg/L. Also, the 50% effective concentration (EC50) in data set [2] is 100 mg/L (≈ 271 µM).

In turn, `Cc1cc(C)c2oc(=O)cc(CC(=O)Nc3nc4ccc(Cl)cc4s3)c2c1` had a CC50 at 96 h in data set [1] above 65 mg/L. The EC50 in data set [2] amounted to 65 mg/L (≈ 163 µM).

`Cc1cn([C@H]2C[C@H](N=[N+]=[N-])[C@@H](CO)O2)c(=O)[nH]c1=O` [ZIDOVUDINE]: the midpoint of cytotoxicity in data set [1], the CC50 at 96 h, lay at 65.4 mg/L (≈ 245 µM). Further, in data set [2], the EC50 was determined as 0.0012 mg/L (≈ 0.00449 µM).

In data set [1], `Cc1cccc2c(CC(=O)Nc3nc4cc(Cl)c(F)cc4s3)cc(=O)oc12` returned a cytotoxic concentration (CC50) at 96 h above 58 mg/L. The concentration giving a half-maximal response (EC50) in data set [2] stood at 58 mg/L (≈ 144 µM).

Consider `Cc1ccc2c(CC(=O)Nc3nc4ccc(Cl)cc4s3)cc(=O)oc2c1C`, for which the CC50 at 96 h in data set [1] was above 60 mg/L. Moreover, the concentration giving a half-maximal response (EC50) in data set [2] worked out at 60 mg/L (≈ 150 µM).

`Cc1cccc2c(CC(=O)Nc3nc4ccc(Cl)cc4s3)cc(=O)oc12` displayed a CC50 at 96 h in data set [1] above 21 mg/L. For the same compound, in data set [2], the concentration giving a half-maximal response (EC50) amounted to 21 mg/L (≈ 54.6 µM).

`COc1ccc2nc(NC(=O)Cc3cc(=O)oc4c3ccc3ccccc34)sc2c1` came in with a CC50 at 96 h in data set [1] above 100 mg/L. In addition, in data set [2], the EC50 worked out at 100 mg/L (≈ 240 µM).

These data come from ChEMBL document CHEMBL1777810, “Synthesis and in vitro anti-HIV activity of N-1,3-benzo[d]thiazol-2-yl-2-(2-oxo-2H-chromen-4-yl)acetamide derivatives using MTT method” (Bioorg Med Chem Lett, 2011).
